Test results from ChEMBL document CHEMBL2086296, “Synthesis of novel quinoline-2-one based chalcones of potential anti-tumor activity” (Eur J Med Chem, 2012).

Experiments:
[1] = tested on: HOP-62; test: (§1) Cytotoxicity against human HOP62 cells after 24 hrs by SRB assay; type: functional; settings: HOP-62, 24 h
Procedure, shortened: (§2)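 NCI 60-line screen. Cells in RPMI 1640 with 5% FBS and 2 mM L-glutamine, seeded at 5,000–40,000 cells/well by doubling time, then incubated 24 h at 37 °C, 5% CO2 before dosing. Time-zero plates fixed with TCA at drug addition. DMSO stocks diluted in medium with gentamicin to five concentrations, […]. Protein read by SRB staining. GI50, TGI and LC50 derived relative to control and time-zero.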

[2] = tested on: NCI-H226; test: Cytotoxicity against human NCI-H226 cells after 24 hrs by SRB assay; type: functional; settings: NCI-H226, 24 h; procedure, shortened: as §2
[3] = tested on: NCI-H23; test: Cytotoxicity against human NCI-H23 cells after 24 hrs by SRB assay; type: functional; settings: NCI-H23, 24 h; procedure, shortened: as §2
[4] = tested on: A549; test: (§3) Cytotoxicity against human A549 cells after 24 hrs by SRB assay; type: functional; settings: A549, 24 h; procedure, shortened: as §2
[5] = tested on: HCT-116; test: (§4) Cytotoxicity against human HCT116 cells after 24 hrs by SRB assay; type: functional; settings: HCT-116, 24 h; procedure, shortened: as §2
[6] = tested on: SF-295; test: Cytotoxicity against human SF295 cells after 24 hrs by SRB assay; type: functional; settings: SF-295, 24 h; procedure, shortened: as §2
[7] = tested on: SNB-19; test: Cytotoxicity against human SNB19 cells after 24 hrs by SRB assay; type: functional; settings: SNB-19, 24 h
Procedure, shortened: (§5)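 NCI 60-cell screen. Cells are grown in RPMI 1640 with 5% FBS and 2 mM L-glutamine and seeded at 5,000–40,000 cells/well according to doubling time. They are preincubated 24 h at 37 °C in 5% CO2, and Tz plates are TCA-fixed at drug addition. Drug stock is in DMSO, diluted in medium with gentamicin, and tested at five concentrations (100, 10, 1.0, 0.1, […]). Protein is read by SRB staining. GI50, TGI and LC50 are derived relative to time-zero and control wells.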

[8] = tested on: SNB-75; test: Cytotoxicity against human SNB75 cells after 24 hrs by SRB assay; type: functional; settings: SNB-75, 24 h; procedure, shortened: as §5
[9] = tested on: UACC-257; test: Cytotoxicity against human UACC257 cells after 24 hrs by SRB assay; type: functional; settings: UACC-257, 24 h; procedure, shortened: as §5
[10] = tested on: SK-MEL-2; test: Cytotoxicity against human SK-MEL-2 cells after 24 hrs by SRB assay; type: functional; settings: SK-MEL-2, 24 h; procedure, shortened: as §2
[11] = tested on: M14; test: Cytotoxicity against human M14 cells after 24 hrs by SRB assay; type: functional; settings: M14, 24 h; procedure, shortened: as §2
[12] = tested on: SK-MEL-28; test: Cytotoxicity against human SK-MEL-28 cells after 24 hrs by SRB assay; type: functional; settings: SK-MEL-28, 24 h; procedure, shortened: as §2
[13] = tested on: NCI/ADR-RES; test: Cytotoxicity against human NCI/ADR-RES cells after 24 hrs by SRB assay; type: functional; procedure, shortened: as §2
[14] = tested on: OVCAR-8; test: (§6) Cytotoxicity against human OVCAR8 cells after 24 hrs by SRB assay; type: functional; settings: OVCAR-8, 24 h; procedure, shortened: as §2
[15] = tested on: OVCAR-5; test: Cytotoxicity against human OVCAR5 cells after 24 hrs by SRB assay; type: functional; settings: OVCAR-5, 24 h; procedure, shortened: as §2
[16] = tested on: CAKI-1; test: Cytotoxicity against human CAKI-1 cells after 24 hrs by SRB assay; type: functional; settings: CAKI-1, 24 h; procedure, shortened: as §2
[17] = tested on: SN12C; test: Cytotoxicity against human SN12C cells after 24 hrs by SRB assay; type: functional; procedure, shortened: as §2
[18] = tested on: BT-549; test: Cytotoxicity against human BT549 cells after 24 hrs by SRB assay; type: functional; settings: BT-549, 24 h; procedure, shortened: as §2
[19] = tested on: T47D; test: Cytotoxicity against human T47D cells after 24 hrs by SRB assay; type: functional; procedure, shortened: as §5
[20] = (§7) Cytotoxicity against human Hs 578T cells after 24 hrs by SRB assay; type: functional; procedure, shortened: as §2
[21] = tested on: HOP-62; test: as §1; type: cell-based; settings: hop-62, 24 h
Procedure, shortened: (§8)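 NCI 60-cell screen. Cells grown in RPMI 1640 with 5% FBS and 2 mM L-glutamine, seeded at 5,000–40,000 cells/well, preincubated 24 h at 37 °C in 5% CO2. Drug stock in DMSO, diluted in medium with gentamicin; five final concentrations, 100, 10, 1.0, 0.1 and […]. Time-zero plates were TCA-fixed. Protein read by SRB staining; GI50, TGI and LC50 taken relative to time-zero.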

[22] = tested on: NCI-H460; test: Cytotoxicity against human NCI-H460 cells after 24 hrs by SRB assay; type: cell-based; settings: nci-h460, 24 h; procedure, shortened: as §8
[23] = tested on: A549; test: as §3; type: cell-based; settings: a549, 24 h; procedure, shortened: as §8
[24] = tested on: HCT-116; test: as §4; type: cell-based; settings: hct-116, 24 h; procedure, shortened: as §8
[25] = tested on: KM12; test: Cytotoxicity against human KM12 cells after 24 hrs by SRB assay; type: cell-based; settings: km12, 24 h; procedure, shortened: as §8
[26] = tested on: SF-539; test: Cytotoxicity against human SF539 cells after 24 hrs by SRB assay; type: cell-based; settings: sf-539, 24 h; procedure, shortened: as §8
[27] = tested on: LOX IMVI; test: Cytotoxicity against human LOXIMVI cells after 24 hrs by SRB assay; type: cell-based; procedure, shortened: as §8
[28] = tested on: SR; test: Cytotoxicity against human SR cells after 24 hrs by SRB assay; type: functional; procedure, shortened: as §5
[29] = tested on: HL-60; test: Cytotoxicity against human HL60 cells after 24 hrs by SRB assay; type: functional; settings: HL-60, 24 h; procedure, shortened: as §2
[30] = tested on: MDA-MB-435; test: Cytotoxicity against human MDA-MB-435 cells after 24 hrs by SRB assay; type: cell-based; settings: mda-mb-435, 24 h; procedure, shortened: as §8
[31] = tested on: OVCAR-8; test: as §6; type: cell-based; settings: ovcar-8, 24 h; procedure, shortened: as §8
[32] = tested on: TK-10; test: Cytotoxicity against human TK10 cells after 24 hrs by SRB assay; type: cell-based; settings: tk-10, 24 h
Procedure, shortened: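 NCI 60-cell-line screen: cells grown in RPMI 1640 with 5% FBS and 2 mM L-glutamine, seeded at 5,000–40,000 cells/well by doubling time, and preincubated 24 h at 37 °C in 5% CO2. Time-zero plates were TCA-fixed. DMSO stocks were diluted in medium with gentamicin to five concentrations (100, 10, 1.0, 0.1, […]). Protein was read by SRB, and GI50, TGI and LC50 were derived against time-zero.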

[33] = tested on: DU-145; test: Cytotoxicity against human DU145 cells after 24 hrs by SRB assay; type: cell-based; settings: du-145, 24 h; procedure, shortened: as §8
[34] = tested on: MCF7; test: Cytotoxicity against human MCF7 cells after 24 hrs by SRB assay; type: cell-based; settings: mcf7, 24 h; procedure, shortened: as §8
[35] = as §7; type: cell-based; procedure, shortened: as §8
[36] = tested on: SK-OV-3; test: Cytotoxicity against human SKOV3 cells after 24 hrs by SRB assay; type: functional; settings: SK-OV-3, 24 h; procedure, shortened: as §2

O=C(/C=C/c1cc2ccccc2[nH]c1=O)c1ccc(O)cc1
GI50 [1]: 2.62 µM
TGI [1]: 8.17 µM
GI50 [2]: 3.29 µM
TGI [2]: 10.9 µM
GI50 [3]: 3.18 µM
TGI [3]: 20 µM
GI50 [4]: 2.73 µM
TGI [4]: 11.8 µM
GI50 [5]: 1.94 µM
TGI [5]: 4.38 µM
GI50 [6]: 7.04 µM
TGI [6]: 44 µM
GI50 [7]: 4.59 µM
TGI [7]: 18 µM
GI50 [8]: 9.3 µM
TGI [8]: 23 µM
GI50 [9]: 3.87 µM
TGI [9]: 16 µM
GI50 [10]: 4.13 µM
TGI [10]: 13.6 µM
GI50 [11]: 2.6 µM
TGI [11]: 6.57 µM
GI50 [12]: 5.11 µM
TGI [12]: 19.5 µM
GI50 [13]: 2.9 µM
TGI [13]: > 100 µM
GI50 [14]: 3.23 µM
TGI [14]: 21.1 µM
GI50 [15]: 3.2 µM
TGI [15]: 12.8 µM
GI50 [16]: 4.71 µM
TGI [16]: > 100 µM
GI50 [17]: 3.48 µM
TGI [17]: 16 µM
GI50 [18]: 1.95 µM
TGI [18]: 5.35 µM
GI50 [19]: 4.19 µM
TGI [19]: 20.4 µM
GI50 [20]: 6.15 µM
TGI [20]: > 100 µM
LC50 [21]: 85.2 µM
LC50 [22]: > 100 µM
LC50 [23]: 89.9 µM
LC50 [24]: 9.91 µM
LC50 [25]: 15.4 µM
LC50 [26]: 61.674 µM
LC50 [27]: > 100 µM
GI50 [28]: 1.66 µM
GI50 [29]: 2.66 µM
TGI [29]: 6.86 µM
LC50 [30]: > 100 µM
LC50 [31]: > 100 µM
LC50 [32]: 34.6 µM
LC50 [33]: 38 µM
LC50 [34]: 82.9 µM
LC50 [35]: > 100 µM

O=C(/C=C/c1cc2ccccc2[nH]c1=O)/C=C/c1cc2ccccc2[nH]c1=O
GI50 [1]: 3.65 µM
TGI [1]: > 100 µM
GI50 [2]: 2.77 µM
TGI [2]: 8.01 µM
GI50 [3]: 2.42 µM
TGI [3]: 87.7 µM
GI50 [4]: 0.764 µM
GI50 [5]: 0.131 µM
TGI [5]: 0.299 µM
GI50 [6]: 2.64 µM
GI50 [7]: 5.12 µM
TGI [7]: > 100 µM
GI50 [9]: 1.98 µM
TGI [9]: 4.79 µM
GI50 [10]: > 100 µM
TGI [10]: > 100 µM
GI50 [11]: 0.393 µM
GI50 [12]: 4.96 µM
TGI [12]: > 100 µM
GI50 [13]: > 100 µM
TGI [13]: > 100 µM
GI50 [14]: 2.6 µM
TGI [14]: > 100 µM
GI50 [36]: 18.1 µM
TGI [36]: > 100 µM
GI50 [16]: 2.36 µM
TGI [16]: > 100 µM
GI50 [17]: 2.66 µM
TGI [17]: > 100 µM
GI50 [18]: 1.9 µM
TGI [18]: 6.15 µM
GI50 [19]: 3.27 µM
TGI [19]: > 100 µM
LC50 [21]: > 100 µM
LC50 [22]: > 100 µM
LC50 [23]: > 100 µM
LC50 [24]: > 100 µM
LC50 [25]: 5.12 µM
LC50 [26]: > 100 µM
GI50 [28]: 1.14 µM
TGI [28]: > 100 µM
GI50 [29]: 3.38 µM
TGI [29]: > 100 µM
LC50 [31]: > 100 µM
LC50 [32]: > 100 µM
LC50 [33]: > 100 µM
LC50 [34]: > 100 µM
